Screening data deposited in PubChem by several laboratories.
In the library only some 2.5% were active in any assay of this set; here they are far more common.
HKDC1 inh: blocks human hexokinase HKDC1 activity | recombinant HKDC1, G6PDH/diaphorase resazurin coupled fluorescence | Q2TB90 | AID 493160 | inhibition, % at 20 µM | 340,000 compounds, 0.16% hits;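 active = inhibition above about 35% when tested at 20 µM, limit read from the data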
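Test system: recombinant HKDC1 (HK5) hexokinase enzyme, produced in-house / Doses: 20 µM test compound, 1% DMSO / Timing: 90 min, room temperature / Detection: G6PDH/diaphorase-coupled fluorescence, 1 mM NADP, 100 µM resazurin, 525/613 nm / Control set: DMSO wells with and without enzyme mix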
PfG6PD inh: PfG6PD (Plasmodium falciparum) enzyme inhibition | PfGluPho enzyme, NADPH resazurin-diaphorase fluorescence | inhibition, % at 20 µM | 350,000 compounds, 0.78% hits;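 active = inhibition reaching at least a set limit at 20 µM in the primary screen, cut at about 59% in these data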
EP2 antag: EP2 receptor (human) inhibition; P43116; C6 glioma cells expressing human EP2, cAMP TR-FRET; cells stimulated with saturating PGE2; inhibition, % at 25 µM; 260,000 compounds, 0.52% hits;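 active = percent inhibition above 40 after rounding to a whole number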;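 also: rat C6 glioma host cells with rolipram phosphodiesterase inhibitor present; the protocol text gives 20 µM as final concentration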
Target sequence (P43116 whole entry, looked up): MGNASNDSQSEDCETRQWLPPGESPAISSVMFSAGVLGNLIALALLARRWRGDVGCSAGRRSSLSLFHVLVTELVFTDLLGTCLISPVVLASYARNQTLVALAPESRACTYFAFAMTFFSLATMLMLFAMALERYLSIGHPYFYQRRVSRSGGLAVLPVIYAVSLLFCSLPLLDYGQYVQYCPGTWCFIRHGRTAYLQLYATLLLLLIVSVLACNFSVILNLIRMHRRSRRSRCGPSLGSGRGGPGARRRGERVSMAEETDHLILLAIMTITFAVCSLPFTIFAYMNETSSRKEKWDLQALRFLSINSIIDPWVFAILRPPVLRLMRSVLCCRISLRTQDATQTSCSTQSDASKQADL
Tb hexokinase: T. brucei hexokinase 1 inhibition | recombinant TbHK1, G6PDH-coupled NADH A340 | inhibition, % at 10 µM | 220,000 compounds, 0.11% hits;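 active = inhibition of 50% or more in the single-dose primary screen; inactive = inhibition below 50%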
PHOSPHO1 inh: PHOSPHO1 (human) inhibition; Q8TCT1; recombinant PHOSPHO1, absorbance phosphatase assay; inhibition, % at 13.3 µM; AID 1565; 290,000 compounds, 1.1% hits; in the data active = inhibition above about 60%
EP2 mod: EP2 receptor (human) modulation | AID 940 | induction, % at 25 µM | 260,000 compounds, 0.83% hits | EP2-expressing cells, cAMP HTRF FRET, PGE2 co-stimulation;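 active = compounds whose cAMP rise, as percent of the full-agonist control response, exceeds 60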;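 also: rat C6 glioma line stably carrying human EP2 under a CMV promoter; the protocol text gives 20 µM as final concentration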
Large screens that a line does not name were inactive.

O=C(Nc1ccc(N2CCCC2)cc1)C(Cl)c1ccccc1 (stereo not drawn)	PfG6PD inh 88
O=C(CSc1ncn[nH]1)c1ccccc1	PHOSPHO1 inh 95
Cc1cccc(-c2cc3nc4c(c(N5CCOCC5)n3n2)CCCC4)c1	EP2 mod 61
CC(C)c1nc2sc3c(c2c2nnc(SCC(=O)NCc4ccco4)n12)CCCC3	none (no result: HKDC1 inh, PfG6PD inh, Tb hexokinase, PHOSPHO1 inh)
Cc1nc2ccc(S(=O)(=O)NCC(=O)NCCc3ccc(Cl)cc3)cc2s1	PHOSPHO1 inh 70 (no result: EP2 antag, Tb hexokinase, EP2 mod)
O=c1ccc(-c2nc3ccccc3n2Cc2ccccc2Cl)c[nH]1	none
N#CSc1cnc(N)s1	EP2 antag 111 (no result: HKDC1 inh, PfG6PD inh, Tb hexokinase, PHOSPHO1 inh)
FC(F)Sc1ccc(N=C2NN=C(c3ccc4c(c3)OCCO4)CS2)cc1	PHOSPHO1 inh 64
CCN(CC)S(=O)(=O)c1ccc(S(=O)(=O)N2CCN(Cc3ccc4c(c3)OCO4)CC2)cc1	none (no result: HKDC1 inh, PfG6PD inh, Tb hexokinase, PHOSPHO1 inh)
O=C1CSC(=S)N1/N=C/c1cc(Br)ccc1O	none (no result: HKDC1 inh, PfG6PD inh, EP2 antag, Tb hexokinase, EP2 mod)
O=[N+]([O-])c1ccc(C2=Nn3c(nnc3-c3ccc(Cl)cc3)SC2)o1	EP2 antag 73 (no result: HKDC1 inh, PfG6PD inh, Tb hexokinase, PHOSPHO1 inh)
COC(=O)Cn1cnnn1	none (no result: HKDC1 inh, PfG6PD inh, Tb hexokinase, PHOSPHO1 inh)
O=C(Nc1ccc2nn(-c3ccc(F)cc3)nc2c1)c1cccnc1	none
O=C(O)c1cc(-c2ccc(/C=C3/SC(=S)N(Cc4ccccc4)C3=O)o2)ccc1Cl	PHOSPHO1 inh 65
Cc1cccc(-c2cc3nc4c(c(N5CCC6(CC5)OCCO6)n3n2)CCCC4)c1	none (no result: EP2 antag, PHOSPHO1 inh, EP2 mod)
O=C1/C(=C/c2ccncc2)SC(=S)N1Cc1ccccc1	EP2 antag 44
C=CCn1c(SCc2c(C)noc2C)nc2sc3c(c2c1=O)CCCC3	none
Cc1noc(C)c1COc1ccc(C(=O)NNC(=O)c2ccccc2)cc1	none (no result: EP2 antag, Tb hexokinase, PHOSPHO1 inh, EP2 mod)
CCOC(=O)C1(CCOc2ccccc2)CCN(Cc2cccc3nonc23)CC1	PHOSPHO1 inh 60
COc1ccc(N2C(=S)NC3N2C(=S)NC3(C)c2ccccc2)cc1 (stereo not drawn)	PHOSPHO1 inh 61
CCOC(=O)C1CCN(C(c2nnnn2CCc2ccccc2)C(C)C)CC1 (stereo not drawn)	none (no result: HKDC1 inh, PfG6PD inh, Tb hexokinase, PHOSPHO1 inh)
C=C(C)CN1CCN(Cc2cccc(-n3nc(C)cc3C)c2)CC1	none (no result: HKDC1 inh, PfG6PD inh, Tb hexokinase, PHOSPHO1 inh)
CCn1c(COc2cccc(C)c2C)nnc1SCC(=O)N1CCN(c2ccc(OC)cc2)CC1	PHOSPHO1 inh 74
Cc1cc(NC(=O)c2ccccc2)ccc1NC(=O)CSc1nnc(-c2cccs2)n1C	none (no result: HKDC1 inh, PfG6PD inh, Tb hexokinase, PHOSPHO1 inh)
CC(=O)Oc1ccc(N(c2ccccc2)S(=O)(=O)c2ccc(C)cc2)cc1	EP2 mod 61
Cn1c(=O)c2[nH]c(-c3ccccc3Cl)c(O)c2n(C)c1=O	none
O=C(O)CSc1ncnc2c1sc1nc(-c3ccccc3)c3c(c12)CCC3	EP2 mod 70
CCOc1ccc(C(=O)N(C)Cc2cc3ccc(C)cc3[nH]c2=O)cc1	none (no result: HKDC1 inh, PfG6PD inh, Tb hexokinase, PHOSPHO1 inh)
Cc1ccc(-n2c(COc3ccccc3)n[nH]c2=S)cc1	none
O=C(O)CSc1ccccc1C(=O)O	none
CC1CCN(S(=O)(=O)c2nnc(NC(=O)c3cccc([N+](=O)[O-])c3)s2)CC1	PfG6PD inh 113 (no result: EP2 antag, Tb hexokinase, EP2 mod)
O=C(c1cccnc1)C1CCN(C(=O)c2cnccn2)CC1	none (no result: HKDC1 inh, PfG6PD inh, Tb hexokinase, PHOSPHO1 inh)
Brc1cccc(Cn2c(-c3cncs3)nc3ccccc32)c1	EP2 mod 61
O=C(NCc1ccc(-c2nc3ccccc3s2)cc1)c1ccc(Br)o1	none
C#CCOCCOCCOCCNc1nc(N2CCN(C(=O)[C@H](CCCCN)n3cc(CCCC)nn3)CC2)nc(N2CCN(C(=O)[C@H](Cc3ccc(O)cc3)n3cc(CCO)nn3)CC2)n1	PfG6PD inh 76 (no result: EP2 antag)
